The text below walks through data of ChEMBL document CHEMBL1130028, “A comparison of structure-activity relationships between spermidine and spermine analogue antineoplastics” (J Med Chem, 1997).

Data set [1] deals with L1210. As to the kind of experiment: Growth inhibitory activity against L1210 cells (48h). It counts as functional, cell-based. As to conditions: Mus musculus, L1210, 48 h. In short, it runs like this:
(§1)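 Murine L1210 leukemia cells were kept in log growth in RPMI-1640 with 10% fetal calf serum or NuSerum, HEPES-MOPS buffer and 1 mM aminoguanidine. IC50 is the concentration giving 50% of untreated control growth, as the mean of at least two experiments.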

A short description of data set [2]: The chronic lethal dose administered as intraperitoneal injection in mice. It counts as ADME. The conditions noted are these: mouse, in vivo, ip. In short, it runs like this:
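Female CD-1 mice, 10–12 weeks old. Analogue given as hydrochloride salt by ip injection three times daily for 6 days (18 doses). Appetite, weight and appearance monitored daily, and lethality scored 10 days after the final dose.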

The subject of data set [3] is L1210. Kind of data set: Intracellular levels in L1210 cells following 500 uM exposure. It counts as functional, Mus musculus. Summed up: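 L1210 cells were grown 48 h in medium containing 500 μM analogue. Cellular contents were analysed by HPLC of dansyl derivatives and given as pmol/10^6 cells, as parent drug and metabolites with the % of total drug in the cell.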

Data set [4] has as its system L1210. Kind of data set: Percentage of putrescine after 48 hr exposure to the compound (75 uM ) in L1210 cells. It is filed as functional, Mus musculus. In short, it runs like this: (§2)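 Log-phase L1210 cells were treated for 48 h with analogue at two concentrations. Cells were washed twice in cold RPMI-1640 and extracted with 0.6 N HClO4. Putrescine, spermidine and spermine were quantified by HPLC of dansyl derivatives and given as percent of untreated controls. Runs were in triplicate with untreated controls.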

The subject of data set [5] is L1210. As to the kind of experiment: Growth inhibitory activity against L1210 cells (96h). It counts as functional, cell-based. The conditions noted are these: Mus musculus, L1210, 96 h. In short, it runs like this:
as §1

For data set [6], the system named is L1210. Kind of data set: Percentage of putrescine after 48 hr exposure to the compound (15 uM )in L1210 cells. It is filed as functional, Mus musculus. In short, it runs like this: as §2
Data set [7] deals with T1, S-adenosylmethionine decarboxylase proenzyme 1 (Mus musculus) (UniProt P0DMN7).
T1 sequence (whole entry): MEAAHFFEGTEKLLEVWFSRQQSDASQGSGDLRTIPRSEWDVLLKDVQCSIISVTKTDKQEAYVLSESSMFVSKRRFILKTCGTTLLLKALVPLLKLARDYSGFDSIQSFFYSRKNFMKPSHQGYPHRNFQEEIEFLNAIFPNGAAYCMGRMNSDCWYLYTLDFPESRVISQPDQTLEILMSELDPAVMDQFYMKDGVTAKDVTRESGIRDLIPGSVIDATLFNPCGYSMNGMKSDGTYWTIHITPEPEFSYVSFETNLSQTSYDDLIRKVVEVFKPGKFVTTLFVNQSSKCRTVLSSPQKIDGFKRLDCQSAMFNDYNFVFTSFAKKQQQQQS
Kind of data set: Effect on S-Adenosyl-methionine decarboxylase (AdoMetDC) tested at 1 uM at 6 hour in L1210 cells. It counts as functional, cell-based. Summed up:
(§3)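 L1210 cells were exposed to 1 μM analogue, for 4 h (ODC) or 6 h (AdoMetDC). Activity was measured as 14CO2 released from [14C]carboxyl-labelled L-ornithine (ODC) or S-adenosyl-L-methionine (AdoMetDC) and given as percent of untreated control. Each run included DEHSPM-treated positive controls. Values are the mean of at least three experiments.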

In data set [8] the test system is L1210. As to the kind of experiment: Percentage of spermidine after 48 hr of exposure to the compound (15 uM ) in L1210 cells. It is filed as functional, Mus musculus. In short, it runs like this:
as §2

Data set [9] concerns the target Spermidine/spermine N(1)-acetyltransferase (SAT) (Mus musculus) (UniProt Q6P8J2+P48026). Kind of data set: Effect on Spermidine/Spermine-Acetyltransferase (SSAT ) at 10 uM at 48 hour in L1210 cells. It is filed as functional, cell-based. Summed up: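 L1210 cells were exposed to 10 μM triamine for 48 h. SSAT activity was taken as [14C]N1-acetylspermidine formed from spermidine and [14C]acetyl-CoA, given as percent of untreated control. DENSPM-treated cells served as positive control. Values are the mean of at least three experiments.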

Data set [10] in a line: Effect on ornithine decarboxylase (ODC) tested at 1 uM at 4 hour in L1210 cells. It is filed as functional, Mus musculus. Summed up: as §3
The test system of data set [11] is L1210. Kind of data set: Percentage of spermidine after 48 hr of exposure to the compound (75 uM ) in L1210 cells. It counts as functional, Mus musculus. In short, it runs like this: as §2
A short description of data set [12]: Binding affinity values for polyamine transporter was determined.
In data set [13] the test system is L1210. Kind of data set: Percentage of spermidine after 48 hr of exposure to the compound (4.5 uM ) in L1210 cells. It is filed as functional, Mus musculus. Summed up:
(§4)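 Murine L1210 leukemia cells in log-phase growth (RPMI-1640, 10% fetal calf serum or NuSerum, HEPES-MOPS, 1 mM aminoguanidine) exposed to analogue for 48 h. Cells washed twice with cold RPMI-1640 and extracted with 0.6 N HClO4. PUT, SPD and SPM measured by HPLC of DANSYL derivatives and given as percent of untreated controls. Triplicate flasks per experiment.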

For data set [14], the system named is L1210. As to the kind of experiment: Percentage of spermidine after 48 hr of exposure to the compound (0.9 uM ) in L1210 cells. It is filed as functional, Mus musculus. In short, it runs like this: as §4
Data set [15] concerns L1210. As to the kind of experiment: Percentage of putrescine after 48 hr exposure to the compound (4.5 uM ) in L1210 cells. It is filed as functional, Mus musculus. In short, it runs like this: as §4
In data set [16] the test system is L1210. Kind of data set: Percentage of putrescine after 48 hr exposure to the compound (0.9 uM ) in L1210 cells. It counts as functional, Mus musculus. Summed up: as §4
The test system of data set [17] is L1210. Kind of data set: Percentage of spermine after 48 hr exposure to the compound (4.5 uM ) in L1210 cells. It counts as functional, Mus musculus. Summed up: as §4
Data set [18] relates to L1210. As to the kind of experiment: Percentage of spermine (after 48 hr exposure to 100 uM) in L1210 cells. It is filed as functional, Mus musculus. Summed up:
as §2

The test system of data set [19] is L1210. Kind of data set: Percentage of spermidine (after 48 hr exposure to 500 uM) in L1210 cells.
Data set [20] relates to L1210. Kind of data set: Percentage of putrescine (after 48 hr exposure to 100 uM) in L1210 cells. It is filed as functional, Mus musculus. Summed up:
as §2

For data set [21], the system named is L1210. Kind of data set: Percentage of spermine (after 48 hr exposure to 500 uM) in L1210 cells. It counts as functional, Mus musculus. Summed up: as §2
The subject of data set [22] is L1210. As to the kind of experiment: Percentage of spermidine (after 48 hr exposure to 100 uM) in L1210 cells.
For data set [23], the system named is L1210. Kind of data set: Percentage of putrescine after 48 hr exposure to the compound (500 uM ) in L1210 cells. It is filed as functional, Mus musculus. In short, it runs like this: as §2

Sequence of Spermidine/spermine N(1)-acetyltransferase (SAT) (Mus musculus) (P48026 whole entry, looked up): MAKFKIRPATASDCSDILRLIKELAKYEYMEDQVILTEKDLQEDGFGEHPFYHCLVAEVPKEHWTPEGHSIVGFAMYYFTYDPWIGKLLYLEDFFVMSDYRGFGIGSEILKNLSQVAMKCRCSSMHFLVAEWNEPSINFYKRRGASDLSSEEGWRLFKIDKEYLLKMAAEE
Sequence of Spermidine/spermine N(1)-acetyltransferase (SAT) (Mus musculus) (Q6P8J2 whole entry, looked up): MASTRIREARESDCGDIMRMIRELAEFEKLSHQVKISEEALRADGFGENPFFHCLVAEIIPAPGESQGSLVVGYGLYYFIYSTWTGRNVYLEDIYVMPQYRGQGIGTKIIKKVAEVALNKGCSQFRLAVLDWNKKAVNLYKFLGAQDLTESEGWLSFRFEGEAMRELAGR

What is called IC50 is the point on the concentration scale where inhibition reaches its midpoint. Lower therefore signals greater potency in that assay. What is called LD50 is the dose at which mortality reaches 50%. A lower LD50 goes with a more toxic substance. As to `CCNCCCCCNCCCCNCCCCCNCC`, inhibition in data set [1] was half-maximal at 0.4 µM (IC50). The LD50 in data set [2] was found to be 36 mg/kg/day.

What is called Ki is a dissociation constant, usually derived from enzyme kinetics or from competition with a known ligand. High values mean lower affinity, low ones higher affinity. Take `CNCCCCCNCCCCCNC`: in data set [3], the “Picoequivalents of amine/10e6 cells” value is on record as 15500. Besides, the Polyamine in data set [4] is reported as 0%; in data set [6], 0%; in data set [8] it was 33%; in [11], 20%. The IC50 in [5] is 0.4 µM; in data set [1], 15 µM. In addition, in data set [7], the AdoMetDC is 97%. Also, in [9], the SSAT is 90%. In addition, the ODC in [10] is given as 105%. In addition, the Ki in data set [12] was found to be 130 µM.

For the molecule `NCCCNCCCN` [NORSPERMIDINE], the Polyamine is listed as 12% in [13]; 44% in data set [14]; 0% in data set [15]; 38% in data set [16]; 83% in data set [17]. Further, the IC50 in data set [5] was 0.5 µM; in [1], 0.9 µM. Besides, the AdoMetDC in [7] was 62%. Also, the SSAT in [9] came to 150%. Further, in data set [10], the ODC stood at 11%. Moreover, the Ki in data set [12] stood at 7.2 µM.

With `CCNCCCCNCCCN`, the Polyamine in [18] was found to be 84%; in data set [20] it was 0%; in data set [21], 61%; in data set [23], 0%. Moreover, the “Picoequivalents of amine/10e6 cells” value in data set [3] worked out at 17990. Also, the IC50 in [5] is 40 µM; in data set [1], above 100 µM. Further, the Spermidine % in data set [19] was 15%; in [22], 26%. Further, the AdoMetDC in data set [7] was determined as 54%. This molecule also yielded an SSAT in data set [9] of 400%. In [10], this molecule came in with an ODC of 17%. In data set [12], this molecule returned a Ki of 7 µM.

For `CCCNCCCNCCCN`, the Polyamine is 56% in data set [18], 0% in data set [20], 49% in [21] and 0% in data set [23]. The “Picoequivalents of amine/10e6 cells” value in [3] came to 17710. The IC50 in data set [5] is 100 µM; in [1], above 100 µM. The Spermidine % worked out at 15% in [19] and 29% in [22]. The AdoMetDC in [7] came to 38%. This molecule returned an SSAT in [9] of 470%. This molecule also returned an ODC in data set [10] of 33%. In [12], the inhibition constant Ki was found to be 33 µM.
